# HTRA1 inh: blocks human HTRA1 serine peptidase | Q92743 | recombinant HTRA1, FP-rhodamine activity-based probe, fluorescence polarization | inhibition, % at 5.96 µM | hit rate 0.5% among 340,000 | AID 504803; in the data active means inhibition above about 36%;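 further: 0% = enzyme with DMSO and 100% = wells lacking enzyme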
# DAGLB inh: diacylglycerol lipase beta (human) inhibition; HEK293T DAGLB membrane lysate, EnzChek fluorogenic substrate; hit rate 0.059% among 340,000; inhibition, % at 5.17 µM; in the data active means inhibition above about 34%;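 further: 0% = enzyme with vehicle and 100% = wells lacking enzyme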
# ABHD4 inh: inhibitors of mouse ABHD4; inhibition, % at 8.92 µM; AID 720543; Q8VD66; purified mABHD4, FP-Rh probe fluorescence polarization; hit rate 0.54% among 370,000;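 active means inhibition exceeding the mean over every tested compound plus 3 SD, cut at about 30% in these data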;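 further: 0% = plate median of compound wells and 100% = S159A mutant with DMSO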
# Target sequence (Q8VD66 whole entry, looked up): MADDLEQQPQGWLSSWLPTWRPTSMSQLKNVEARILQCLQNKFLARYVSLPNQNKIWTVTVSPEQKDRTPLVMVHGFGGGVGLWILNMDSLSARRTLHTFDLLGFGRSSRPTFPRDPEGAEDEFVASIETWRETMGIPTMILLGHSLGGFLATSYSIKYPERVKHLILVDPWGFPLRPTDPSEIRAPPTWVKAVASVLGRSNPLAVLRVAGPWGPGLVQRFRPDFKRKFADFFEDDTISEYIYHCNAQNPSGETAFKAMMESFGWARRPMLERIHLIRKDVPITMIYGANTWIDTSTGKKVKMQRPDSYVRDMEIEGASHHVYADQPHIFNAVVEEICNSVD
#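 Test system: mABHD4 protein | Buffer or medium: HEPES pH 7.0 buffer, 150 mM NaCl, 0.01% Pluronic F-127 | Probe or stimulus: FP-Rh fluorescent activity-based probe, added after compound pre-incubation | Timing: Pre-incubation 45 min, probe exposure 60 min, at 25 °C | Technique: Fluorescence polarization, excitation 525 nm, emission 598 nm, BODIPY TMR filters | Repeats: Single well per compound (singlicate)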
# SIAE primary: inhibitors of human sialic acid acetylesterase SIAE; AID 1053197; SIAE FP-Rh probe binding, fluorescence polarization; inhibition, % at 9.66 µM; hit rate 0.69% among 370,000;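 active means inhibition above a cutoff: mean of compounds within the control limits plus 3 SD of those, cut at about 17% in these data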;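 further: 0% = plate median of compound wells and 100% = probe without SIAE protein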
# TCR-CD3 inh: inhibitors of human TCR-CD3 interaction; TAMRA-labeled TCR probe fluorescence, biochemical; inhibition, % at 9.4 µM; hit rate 0.37% among 360,000; in the data active means inhibition above about 19%;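 further: recombinant mutant TCR 2C K166C tagged with TAMRA read by polarization; 0% = receptor in buffer alone and 100% = receptor with positive control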
# SIAE inh conf: human SIAE inhibition, confirmation; shares compounds with SIAE primary; SIAE FP-Rh activity-based probe, fluorescence polarization; inhibition, % at 9.66 µM; hit rate 13% among 2,300; AID 1117263;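 active means mean inhibition of the replicates above the hit cutoff set in the primary screen, cut at about 17% in these data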;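 further: 0% = SIAE with DMSO and probe and 100% = probe without SIAE; inhibitors lower polarization as more probe stays unbound to SIAE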
# An asterisk follows results filed as active; / = no result shown. The list is not random: actives were taken first. Their share in the collection is about 1.6%.
SMILES,HTRA1 inh,DAGLB inh,ABHD4 inh,SIAE primary,TCR-CD3 inh,SIAE inh conf
COc1cc2[nH]c3c(N4CCN(c5ccc(Cl)cc5)CC4)ncnc3c2cc1OC,2.1,3.8,10.8,30.1*,5.1,24.7*
COc1ccc(C)cc1NCc1cc(=O)oc2cc(-c3ccccc3)c(O)cc12,2.8,0.7,-1.4,8.1,5.0,/
CCOC(=O)/C(C)=N/Nc1nc(-c2ccc(NC(C)=O)cc2)cs1,/,/,10.8,20.3*,1.3,-7.6
Cc1cccc(-n2c(-c3ccccc3)c[nH]c2=S)c1C,-0.4,3.1,9.2,9.3,6.0,/
COC(=O)C1=C(C)N(C)C(=NCc2ccc(OC)cc2)NC1c1cccc(C(F)(F)F)c1 (stereo not drawn),/,/,8.3,5.2,5.7,/
Cc1cc2ccccn2c1C(=O)c1ccc(F)cc1,-5.8,-3.0,6.6,-6.4,-1.3,/
CCc1cccc(NC(=O)Cn2cc3c(n2)CCCC3)c1,-9.5,-2.4,-7.1,0.2,0.1,/
O=C(c1cccc(Oc2ccccc2)c1)N1CCC(Oc2cccnc2)CC1,/,/,-1.4,6.3,/,/
CC(C)NC(=S)N/N=C/c1c[nH]c2ccccc12,5.9,4.3,8.9,8.3,5.1,/
CCC1CCC(N2CCN(c3ccc(F)cc3)CC2)CC1 (stereo not drawn),-16.7,-0.9,4.5,17.1*,-4.2,-0.1
O=C1C=C(c2ccccc2)C[C@@H](c2ccc(Cl)cc2)C1,-40.6,-10.9,-11.8,25.7*,4.4,0.5
COc1ccc(C(=O)CCNc2ccc3c(c2)OCCO3)cc1,2.7,0.8,3.8,18.4*,-0.2,3.8
CCN1C(=O)/C(=C2/Sc3ccccc3N2CC)S/C1=N\c1ncn[nH]1,16.8,1.2,26.9,19.1*,3.7,-1.5
CN1CC=C2C(C#N)=C(N)C(C#N)(C#N)C(c3ccsc3)C2C1 (stereo not drawn),26.8,-4.0,19.1,9.2,12.2,/
C/C(=N\N=c1/sc2ccccc2n1C)c1ccc(N2CCOCC2)cc1,7.3,0.4,5.9,18.7*,-1.0,6.2
CCOC(=O)c1c(NC(=O)c2ccoc2C)sc2c1CCC2,-11.7,-4.7,-6.7,24.1*,-0.1,5.0
CC(=O)Nc1nc(C)c(-c2csc(Nc3cccc(C(C)=O)c3)n2)s1,11.7,2.4,21.1,42.0*,-11.9,64.7*
c1ccc(-c2nc3ccccc3[nH]2)cc1,-2.0,1.7,-0.4,-5.2,4.5,/
NC(=S)N/N=C1\CCOc2ccc(Cl)cc21,-2.4,2.0,10.2,18.5*,-5.7,-1.5
O=C(Cn1cnc2ccccc2c1=O)N1CCN(Cc2ccc(F)cc2)CC1,/,/,-4.8,0.1,/,/
CN1[C@@H](Cc2ccccc2)COc2cccc(N3CCSCC3)c2S1(=O)=O,/,/,-0.4,3.1,/,/
C=C(C)c1cccc(C(C)(C)NC(=O)Nc2ccc3[nH]c(=O)[nH]c3c2)c1,5.1,1.9,3.4,18.5*,1.4,2.6
Cc1noc(C)c1COC(=O)c1csc2c1CCC(C)C2 (stereo not drawn),-10.3,-5.8,0.8,20.1*,7.5,-0.1
COc1ccccc1NC(=S)N/N=C1\CC(C)(C)Oc2ccc(O)cc21,-0.3,-0.4,15.0,33.8*,-6.2,12.4
COc1ccc(NC(=O)NNC(=O)COc2ccc3ccccc3c2)cc1,-3.1,2.5,1.2,17.6*,-1.9,-3.8
SMILES,HTRA1 inh,DAGLB inh,ABHD4 inh,SIAE primary,TCR-CD3 inh,SIAE inh conf
CCCCN1CNC(=S)N(c2ccc(C(=O)OCC)cc2)C1,-0.1,-5.0,-3.7,18.4*,-3.2,-2.6
COc1cc(CCCN2CCNC[C@@H]2c2ccccc2)cc(OC)c1OC,-4.2,0.0,-7.7,16.3,-0.3,/
COc1cc(CNc2cc(C)ccc2C)cc(OC)c1OC,2.8,-4.1,-4.6,24.4*,1.6,0.2
O=C(/C=C(\Nc1cccc(OC(F)F)c1)c1ccccc1)c1ccccc1,/,/,-6.1,-1.2,-2.7,/
O=S(=O)(NCc1ccco1)c1ccccc1Br,-1.6,-1.5,-4.9,19.7*,4.0,-1.3
Cc1ccc(S(=O)(=O)N2CCC(C(=O)NCCCN3CCOCC3)CC2)cc1C,3.5,-0.5,-1.2,18.3*,-3.2,3.2
Cc1ccccc1NC(=O)[C@H]1CC(=O)O[C@@H]1c1ccccc1,/,/,2.5,3.8,/,/
CC1CCN(C2=C(NS(=O)(=O)c3ccccc3)C(=O)c3ccccc3C2=O)CC1,25.4,31.7,20.2,8.1,8.0,/
Cc1ccccc1NS(=O)(=O)c1ccc(C(=O)N2CCN(S(=O)(=O)c3ccccc3)CC2)cc1,0.1,-1.1,2.7,18.8*,3.6,-7.4
Cn1cnc(S(=O)(=O)Nc2ccccc2C(=O)NCC2CC2)c1,2.1,-0.8,5.6,17.1*,3.5,4.3
COC(=O)c1sc(N/N=C/c2ccc(C(C)C)cc2)nc1C,8.2,-0.9,4.1,22.9*,6.4,7.2
Nc1ccc(C(=O)N/N=C/c2sc(N3CCOCC3)nc2-c2ccccc2)cc1,10.7,2.6,13.8,17.1*,-2.4,4.0
CCn1nnnc1NCc1ccc(N2CCCC2)cc1,16.6,4.2,-0.7,0.1,4.3,/
O=C(CN1CCN(c2ccccc2O)CC1)NC(c1ccccc1)c1ccccc1,-7.8,-2.7,-7.4,18.2*,-1.3,3.8
C=CCN1C(=O)/C(=C2/Sc3ccccc3N2CC)SC1=S,-6.1,0.1,1.7,-2.3,0.7,/
Cc1ccc2c(c1)C1CS(=O)(=O)N(Cc3ccccc3)C(=O)N1C2 (stereo not drawn),/,/,-3.2,3.4,/,/
CCOC(=O)CC[C@@]1(C(=O)OCC)C[C@@H](CC(=O)NCc2ccc(OC)c(OC)c2)C(=O)N2CCCC=C21,/,/,3.5,-3.4,/,/
COC(=O)[C@H](C(C)C)N1Cc2nnn(Cc3ccccc3)c2C=CS1(=O)=O,/,/,7.8,0.1,/,/
CCc1nc2sc3c(c2c(=O)o1)CCCC3,6.2,-0.2,5.0,20.5*,-1.8,8.8
NNc1nc2ccc(Cl)cc2s1,19.0,1.4,-1.9,23.0*,0.7,0.6
CC(=O)c1ccc2c(c1)C1C=CCC1C(C(=O)O)N2 (stereo not drawn),/,/,70.0*,34.1*,49.2*,8.5
COc1ccc(NC(=S)N/N=C2\CC(C)(C)Oc3ccc(O)cc32)cc1,9.6,-0.3,6.7,34.6*,7.9,28.3*
CC(=O)c1sc(N/N=C/c2cccc(O)c2)nc1C,0.0,1.2,7.8,0.8,-0.3,/
O=C(Nc1nc(-c2ccccc2)cs1)c1ccc(=O)[nH]c1,-15.7,0.8,-18.1,-3.7,-1.8,/
C=CCN(CC#CC(=C)C)Cc1ccc(OC)cc1OC,/,/,2.0,-5.2,/,/
